Measured values from ChEMBL document CHEMBL5647683 (Oncogene, 2008).

Tests used:
[1] = Inhibition of human EGFR L747_P753del7insS-T790M mutant expressed in mouse BaF3 cells assessed as reduction in cell survival incubated for 48 hrs by WST assay
[2] = Inhibition of human EGFR S752_I759del8 mutant expressed in mouse BaF3 cells assessed as reduction in cell survival incubated for 48 hrs by WST assay
[3] = Inhibition of human EGFR variant III deletion expressed in mouse BaF3 cells assessed as reduction in cell survival incubated for 48 hrs by WST assay
[4] = Inhibition of human EGFR L858R-T790M double mutant expressed in mouse BaF3 cells assessed as reduction in cell survival incubated for 48 hrs by WST assay
[5] = Inhibition of human EGFR S752_I759del8-T790M mutant expressed in mouse BaF3 cells assessed as reduction in cell survival incubated for 48 hrs by WST assay
A-431 [6] = assay: Antitumor activity against human A-431 cells xenografted athymic NMRI-nu/nu female mouse as reduction in tumor volume at 75 mg/kg, po administered daily for 25 days relative to control; type: functional; conditions: time 25 day
In short: (§1)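 Female athymic NMRI-nu/nu mice (5–6 weeks, 21–31 g) given 1–5×10⁶ cells into the right flank; MDA-MB-453 tumors started from fresh 2×2×2 mm fragments. At 40–130 mm³, tumors were randomized to weight-based daily oral gavage (10 ml/kg; 1.8% HP-β-CD, 5% acetic acid (10%), 0.5% Natrosol) or vehicle. Caliper measurement 3×/week, volume π/6×L×W². Expressed as cumulative treated/control volume ratio; one-way ANOVA with Dunnett's test.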

A-431 [7] = assay: Antitumor activity against human A-431 cells xenografted athymic NMRI-nu/nu female mouse as reduction in tumor volume at 2x100 mg/kg, po administered daily for 25 days relative to control; type: functional; conditions: dose 100 mg/kg, time 25 day; in short: as §1

## C#Cc1cccc(Nc2ncnc3cc(OCCOC)c(OCCOC)cc23)c1 [ERLOTINIB]
[1]
  IC50: >10 µM
[2]
  IC50: 0.033 µM
[3]
  IC50: 0.144 µM
[4]
  IC50: >10 µM
[5]
  IC50: >10 µM

## COc1cc2ncnc(Nc3ccc(F)c(Cl)c3)c2cc1OCCCN1CCOCC1 [GEFITINIB]
A-431 [6]
  T/C: 46%

## CS(=O)(=O)CCNCc1ccc(-c2ccc3ncnc(Nc4ccc(OCc5cccc(F)c5)c(Cl)c4)c3c2)o1 [LAPATINIB]
A-431 [7]
  T/C: 32%
